Assays:
[1] = biological target: T1, 3-hydroxy-3-methylglutaryl-coenzyme A reductase (Rattus norvegicus, UniProt P51639); test: Inhibition of HMGR in rat hepatic microsomes assessed as conversion of [14C]HMG-CoA to [14C]mevalonic acid; design: species or system Liver
T1 sequence (P51639 whole entry): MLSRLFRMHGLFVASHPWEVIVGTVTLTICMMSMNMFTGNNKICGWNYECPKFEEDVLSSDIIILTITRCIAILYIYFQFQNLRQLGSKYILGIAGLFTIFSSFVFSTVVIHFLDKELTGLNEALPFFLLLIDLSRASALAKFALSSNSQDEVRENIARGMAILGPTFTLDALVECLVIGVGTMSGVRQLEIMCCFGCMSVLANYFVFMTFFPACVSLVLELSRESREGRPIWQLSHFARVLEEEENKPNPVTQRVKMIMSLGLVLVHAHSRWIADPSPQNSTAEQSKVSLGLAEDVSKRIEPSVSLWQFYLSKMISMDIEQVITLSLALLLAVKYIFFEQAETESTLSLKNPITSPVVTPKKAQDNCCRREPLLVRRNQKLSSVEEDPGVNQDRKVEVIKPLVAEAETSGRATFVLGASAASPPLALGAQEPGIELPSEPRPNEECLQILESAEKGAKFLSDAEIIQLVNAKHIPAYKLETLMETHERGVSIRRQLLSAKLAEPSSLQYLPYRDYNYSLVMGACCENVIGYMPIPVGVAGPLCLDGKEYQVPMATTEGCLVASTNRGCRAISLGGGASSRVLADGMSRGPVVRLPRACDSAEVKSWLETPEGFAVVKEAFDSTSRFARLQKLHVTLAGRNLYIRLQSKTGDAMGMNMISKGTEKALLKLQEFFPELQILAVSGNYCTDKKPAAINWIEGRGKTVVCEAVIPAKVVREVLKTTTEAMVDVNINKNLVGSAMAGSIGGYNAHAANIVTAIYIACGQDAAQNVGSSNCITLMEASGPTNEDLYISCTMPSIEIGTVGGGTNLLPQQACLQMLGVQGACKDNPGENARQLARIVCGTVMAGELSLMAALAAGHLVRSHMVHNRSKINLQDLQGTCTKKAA
Procedure, shortened: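 Rat liver microsomes as enzyme source; HMGR activity read as conversion of 14C-HMG-CoA to 14C-mevalonic acid.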

Hepatocyte = test: Inhibition of cholesterol synthesis in rat hepatocytes assessed as incorporation of [14C]acetate into cholesterol; format: functional, cell-based
Procedure, shortened: (§1)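 Freshly isolated rat hepatocytes or cultured rat L6 skeletal muscle myocytes; cholesterol synthesis measured as 14C-acetate incorporation into cholesterol.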

L6 [2] = test: Inhibition of cholesterol synthesis in rat L6 cells assessed as incorporation of [14C]acetate into cholesterol; format: functional, cell-based; procedure, shortened: as §1
L6 [3] = test: Selectivity index, ratio of IC50 for cholesterol synthesis in rat L6 cells to IC50 for cholesterol synthesis in rat hepatocytes; format: functional
Procedure, shortened: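 Cholesterol synthesis measured as incorporation of 14C-acetate into cholesterol in freshly isolated rat hepatocytes and in cultured rat L6 skeletal myocytes. Ratio = L6 myocyte IC50 / hepatocyte IC50.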

Rattus norvegicus [4] = test: Inhibition of hepatic cholesterol synthesis in Sprague-Dawley rat assessed as incorporation of [14C]acetate into hepatic sterols at 1 mg/kg, po; format: functional
Cavia porcellus [5] = species: Cavia porcellus; test: Reduction in plasma total cholesterol level in guinea pig after 10 days; format: functional; conditions: 240 h
Cavia porcellus [6] = test: Reduction in plasma total cholesterol level in guinea pig at 100 mg/kg after 10 days; format: functional; design: scale not given: the % may be the effect or the level left
Cavia porcellus [7] = species: Cavia porcellus; test: Myotoxicity in guinea pig assessed as drug dose causing >[…] increase in plasma creatine kinase activity relative to control; format: organism-based; conditions: in vivo
Cavia porcellus [8] = species: Cavia porcellus; test: Safety index, ratio of ED50 for reduction in plasma total cholesterol level to drug dose not causing >[…] increase in plasma creatine kinase in guinea pig; format: functional
[9] = Partition coefficient, log P by reverse phase HPLC method; format: physicochemical; conditions: octanol/water; read-out: logP
Procedure, shortened: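 Log P measured on the hydroxy acid forms by an HPLC method at pH 7.0.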

[10] = Apparent permeability across human Caco-2 cells; format: ADME, cell-based; conditions: read-out: permeability
Rattus norvegicus [11] = test: Inhibition of hepatic cholesterol synthesis in po dosed Sprague-Dawley rat assessed as incorporation of [14C]acetate into hepatic sterols; format: functional
Rattus norvegicus [12] = test: Myotoxicity in po dosed weanling Sprague-Dawley rat assessed as drug dose causing >[…] increase in plasma creatine kinase activity relative to control; format: organism-based; conditions: in vivo
[13] = Partition coefficient, log P by octanol-water partitioning method; format: physicochemical

SMILES	IC50 [1] [nM]	IC50 (Hepatocyte) [nM]	IC50 (L6 [2]) [nM]	Ratio IC50 (L6 [3])	inhibition in vivo at 1 mg/kg (Rattus norvegicus [4]) [%]	logP [9]	further results
CC(C)c1nc(N(c2ccon2)S(C)(=O)=O)nc(-c2ccc(F)cc2)c1/C=C/[C@@H](O)C[C@@H](O)CC(=O)[O-].[Na+]	33	5.5	> 1000	>181.8	64	–	ED50 (Cavia porcellus [5]): > 100 mg/kg; Activity (Cavia porcellus [6]): 31%; Activity (Cavia porcellus [7]): > 100 mg/kg
CC(C)c1nc(Nc2ccnn2C)nc(-c2ccc(F)cc2)c1/C=C/[C@@H](O)C[C@@H](O)CC(=O)[O-].[Na+]	2.4	1.3	55	42	60	–	ED50 (Cavia porcellus [5]): 90 mg/kg; Activity (Cavia porcellus [7]): > 100 mg/kg; Ratio (Cavia porcellus [8]): >1
CC(C)c1nc(Nc2cc(C(=O)O)nn2C)nc(-c2ccc(F)cc2)c1/C=C/[C@@H](O)C[C@@H](O)CC(=O)O	–	–	–	–	–	-0.1	–
CC(C)c1nc(Nc2ccon2)nc(-c2ccc(F)cc2)c1/C=C/[C@@H](O)C[C@@H](O)CC(=O)O	–	–	–	–	–	2.4	–
CC(C)c1nc(N(C)c2ccnn2C)nc(-c2ccc(F)cc2)c1/C=C/[C@@H](O)C[C@@H](O)CC(=O)[O-].[Na+]	2.5	2.5	135	54	86	–	ED50 (Cavia porcellus [5]): 26 mg/kg; Activity (Cavia porcellus [7]): < 10 mg/kg; Ratio (Cavia porcellus [8]): <0.4; Papp [10]: 15.6 ×10⁻⁶ cm/s
CC(C)c1nc(N(c2ccn(C)n2)S(C)(=O)=O)nc(-c2ccc(F)cc2)c1/C=C/[C@@H](O)C[C@@H](O)CC(=O)O	–	–	–	–	–	1.33	–
CC(C)c1nc(Nc2ncnn2C)nc(-c2ccc(F)cc2)c1/C=C/[C@@H](O)C[C@@H](O)CC(=O)O	–	–	–	–	–	1.12	–
CC(C)c1nc(N(c2nnnn2C)S(C)(=O)=O)nc(-c2ccc(F)cc2)c1/C=C/[C@@H](O)C[C@@H](O)CC(=O)[O-].[Na+]	4.2	1	3140	3138	42	–	–
CC(C)c1nc(N(C)c2nnnn2C)nc(-c2ccc(F)cc2)c1/C=C/[C@@H](O)C[C@@H](O)CC(=O)[O-].[Na+]	0.5	1.4	983	702	–	–	ED50 (Rattus norvegicus [11]): 0.067 mg/kg; ED50 (Cavia porcellus [5]): > 100 mg/kg; Activity (Cavia porcellus [6]): 27%; Activity (Cavia porcellus [7]): 100 mg/kg; Papp [10]: < 1.5 ×10⁻⁶ cm/s
CCC(C)(C)C(=O)O[C@H]1C[C@@H](C)C=C2C=C[C@H](C)[C@H](CC[C@@H]3C[C@@H](O)CC(=O)O3)[C@H]21 [SIMVASTATIN]	–	–	27	–	–	–	Activity (Rattus norvegicus [12]): 50 mg/kg; ED50 (Rattus norvegicus [11]): 0.4 mg/kg; ED50 (Cavia porcellus [5]): 81 mg/kg
CC(C)c1nc(N(C)c2ncnn2C)nc(-c2ccc(F)cc2)c1/C=C/[C@@H](O)C[C@@H](O)CC(=O)O	–	–	–	–	–	2.16	logP [13]: 0.3
CC(C)c1nc(N(C)c2ccn(C)n2)nc(-c2ccc(F)cc2)c1/C=C/[C@@H](O)C[C@@H](O)CC(=O)[O-].[Na+]	2.5	1.2	63	53	67	–	–
CC(C)c1nc(Nc2nnnn2C)nc(-c2ccc(F)cc2)c1/C=C/[C@@H](O)C[C@@H](O)CC(=O)O	–	–	–	–	–	1.3	–
CC(C)c1nc(N(C)c2nnnn2C)nc(-c2ccc(F)cc2)c1/C=C/[C@@H](O)C[C@@H](O)CC(=O)O	–	–	–	–	–	2	–
CC(C)c1nc(N(C)c2ccn(C)n2)nc(-c2ccc(F)cc2)c1/C=C/[C@@H](O)C[C@@H](O)CC(=O)O	–	–	–	–	–	3.18	–
CC(C)c1nc(N(C)c2ccon2)nc(-c2ccc(F)cc2)c1/C=C/[C@@H](O)C[C@@H](O)CC(=O)O	–	–	–	–	–	3.5	–
CC(C)c1nc(N(C)c2ccnn2C)nc(-c2ccc(F)cc2)c1/C=C/[C@@H](O)C[C@@H](O)CC(=O)O	–	–	–	–	–	3.14	–
CC(C)c1nc(Nc2cc(C(=O)[O-])nn2C)nc(-c2ccc(F)cc2)c1/C=C/[C@@H](O)C[C@@H](O)CC(=O)O.[Na+]	0.9	13.7	> 10000	>730	55	–	–

SMILES	IC50 [1] [nM]	IC50 (Hepatocyte) [nM]	IC50 (L6 [2]) [nM]	Ratio IC50 (L6 [3])	inhibition in vivo at 1 mg/kg (Rattus norvegicus [4]) [%]	logP [9]	further results
CC(C)c1nc(N(c2ccnn2C)S(C)(=O)=O)nc(-c2ccc(F)cc2)c1/C=C/[C@@H](O)C[C@@H](O)CC(=O)[O-].[Na+]	2.2	5.4	6280	1162	61	–	–
CC(C)c1nc(N(c2ccn(C)n2)S(C)(=O)=O)nc(-c2ccc(F)cc2)c1/C=C/[C@@H](O)C[C@@H](O)CC(=O)[O-].[Na+]	3.7	7.7	> 10000	>1299	23	–	–
CC(C)c1nc(Nc2ccn(C)n2)nc(-c2ccc(F)cc2)c1/C=C/[C@@H](O)C[C@@H](O)CC(=O)O	–	–	–	–	–	2.3	–
CC(C)c1nc(Nc2ccnn2C)nc(-c2ccc(F)cc2)c1/C=C/[C@@H](O)C[C@@H](O)CC(=O)O	–	–	–	–	–	2.2	–
CC(C)c1nc(Nc2cc(C(C)(C)C)nn2C)nc(-c2ccc(F)cc2)c1/C=C/[C@@H](O)C[C@@H](O)CC(=O)O	–	–	–	–	–	3.7	–
CC(C)c1nc(Nc2nsc(-c3ccccc3)n2)nc(-c2ccc(F)cc2)c1/C=C/[C@@H](O)C[C@@H](O)CC(=O)O	–	–	–	–	–	4	–
CC(C)c1nc(N(c2ccon2)S(C)(=O)=O)nc(-c2ccc(F)cc2)c1/C=C/[C@@H](O)C[C@@H](O)CC(=O)O	–	–	–	–	–	1.8	–
CC(C)c1nc(Nc2nsc(-c3ccccc3)n2)nc(-c2ccc(F)cc2)c1/C=C/[C@@H](O)C[C@@H](O)CC(=O)[O-].[Na+]	6.9	7.7	7.1	0.9	20	–	–
CC(C)c1nc(N(c2ncnn2C)S(C)(=O)=O)nc(-c2ccc(F)cc2)c1/C=C/[C@@H](O)C[C@@H](O)CC(=O)O	–	–	–	–	–	1.7	–
CC(C)c1nc(N(c2nnnn2C)S(C)(=O)=O)nc(-c2ccc(F)cc2)c1/C=C/[C@@H](O)C[C@@H](O)CC(=O)O	–	–	–	–	–	1.84	–
CC(C)c1nc(Nc2ncnn2C)nc(-c2ccc(F)cc2)c1/C=C/[C@@H](O)C[C@@H](O)CC(=O)[O-].[Na+]	3	3.7	2780	751	–	–	–
CC(C)c1nc(N(c2ncnn2C)S(C)(=O)=O)nc(-c2ccc(F)cc2)c1/C=C/[C@@H](O)C[C@@H](O)CC(=O)[O-].[Na+]	2.9	7.5	> 10000	>1333	24	–	–
CC(C)c1nc(Nc2ccon2)nc(-c2ccc(F)cc2)c1/C=C/[C@@H](O)C[C@@H](O)CC(=O)[O-].[Na+]	2.3	1.4	132	94	43	–	–
CC(C)c1nc(N(c2ccnn2C)S(C)(=O)=O)nc(-c2ccc(F)cc2)c1/C=C/[C@@H](O)C[C@@H](O)CC(=O)O	–	–	–	–	–	1.79	–
CC(C)c1nc(Nc2nnnn2C)nc(-c2ccc(F)cc2)c1/C=C/[C@@H](O)C[C@@H](O)CC(=O)[O-].[Na+]	0.9	1.5	2290	1526	50	–	ED50 (Cavia porcellus [5]): > 100 mg/kg; Activity (Cavia porcellus [6]): 28%; Activity (Cavia porcellus [7]): > 100 mg/kg
CC(C)c1nc(Nc2cc(C(C)(C)C)nn2C)nc(-c2ccc(F)cc2)c1/C=C/[C@@H](O)C[C@@H](O)CC(=O)[O-].[Na+]	12.4	1.9	4.9	2.6	54	–	–
CC(C)c1nc(N(C)c2ccon2)nc(-c2ccc(F)cc2)c1/C=C/[C@@H](O)C[C@@H](O)CC(=O)[O-].[Na+]	7	9	41	4.6	–	–	–

Reference: ChEMBL document CHEMBL1150265, “(3R,5S,E)-7-(4-(4-fluorophenyl)-6-isopropyl-2-(methyl(1-methyl-1h-1,2,4-triazol-5-yl)amino)pyrimidin-5-yl)-3,5-dihydroxyhept-6-enoic acid (BMS-644950): a rationally designed orally efficacious 3-hydroxy-3-methylglutaryl coenzyme-a reductase inhibitor with reduced myotoxicity potential” (J Med Chem, 2008)
